Consider 33 compounds from ChEMBL document CHEMBL1127795, “Small-molecule immunostimulants. Synthesis and activity of 7,8-disubstituted guanosines and structurally related compounds” (1994).

For assay [1], the species on record is Mus musculus. Kind of assay: Percent of maximum response was tested to augment the antibody response of B cells to sheep red blood cell challenge. It counts as functional. In short, it runs like this:
(§1)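 CBA/CaJ spleen cells depleted of T cells with anti-T cell monoclonal antibody (1:1000, 30 min, 4 °C) then complement (37 °C, 45 min). Cultured ± 0.1% SRBC antigen in serum-containing medium with compound from zero to 10⁻³ M for 4 d. Plaque-forming cells counted in agarose with guinea pig complement. ED50 and maximal response relative to a concurrent standard.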

Assay [2] is filed under the species Mus musculus. Kind of assay: Ability to act as B-cell mitogens. Type of assay: functional. Particulars: read-out: ED50 (the source's name). Put shortly:
(§2)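 CBA/CaJ mouse spleen cells (1 × 10⁵/0.2 mL) exposed to graded compound concentrations, dissolved in water or DMSO and diluted in medium, for 24 h. [³H]thymidine then added for a further 24 h; incorporation by scintillation counting. ED50 and maximal response expressed relative to a concurrently run standard (loxoribine in most cases).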

The species entered for assay [3] is Mus musculus. Description: Percent of maximum response was tested for its ability to act as B-cell mitogens (mitogenicity). Type of assay: functional. In short, it runs like this: as §2
For assay [4], the species on record is Mus musculus. Description: Augment antibody response of B cells to sheep red blood cell (SRBC) challenge (adjuvanticity). It counts as functional. Particulars: read-out: ED50 (the source's name). In short, it runs like this:
as §1

Assay [5] deals with YAC-1. Description: Percent of maximum response was tested for its ability to stimulate the natural killer response in murine in vitro cell assays. Type of assay: functional, Mus musculus.
Assay [6] has as its system YAC-1. Kind of assay: Stimulation of natural killer (NK) response in Yac-1 cell line (mouse, lymphoma). Particulars: read-out: ED50 (the source's name). Type of assay: functional.

pEC50: −log10 of the molar value.

For the compound `C=CCSc1nc2c(O)nc(N)nc2n1C1OC(CO)[C@@H](O)[C@H]1O` (stereo partly specified), the results for the Max response in the assay filed under Mus musculus [1] and in the assay filed under Mus musculus [3] were 107% and 57%, respectively. In addition, the pEC50 in the assay filed under Mus musculus [2] is 3.31; in the assay filed under Mus musculus [4], 3.97.
Regarding `C=CCn1c(=O)n([C@@H]2O[C@H](CO)[C@H]3OC(CCC)(CCC)O[C@H]32)c2nc(N)nc(O)c21`, the Max response in the assay listed under Mus musculus [1] came to 123%; with YAC-1 [5], 56%; in the assay listed under Mus musculus [3] it was 38%. The pEC50 was 4.96 with YAC-1 [6] and 5.40 in the assay listed under Mus musculus [4].
Turning to `C=CCn1c(=O)n(CCCC)c2nc(N)nc(O)c21`, the values for the Max response in the assay listed under Mus musculus [1], in the assay with YAC-1 [5] and in the assay listed under Mus musculus [3] were 77%, 21% and 36%, respectively. Further, the pEC50 is 4.96 in the assay filed under Mus musculus [2], 5.40 with YAC-1 [6] and 5.70 in the assay listed under Mus musculus [4].
Turning to `C=CCn1c(=O)n(C2OC(CO)[C@@H](O)C2O)c2nc(N)nc(O)c21` (stereo partly specified), the Max response turned out to be 143% in the assay listed under Mus musculus [1], 68% with YAC-1 [5] and 76% in the assay filed under Mus musculus [3]. Further, the pEC50 in the assay filed under Mus musculus [2] is 3.63; in the assay on YAC-1 [6], 4.22; in the assay listed under Mus musculus [4], 4.77.
Take `C=CCn1c(=S)n(C2OC(COC(C)=O)[C@@H](OC(C)=O)[C@H]2OC(C)=O)c2nc(NC(C)=O)nc(O)c21` (stereo partly specified): the Max response amounted to 60% in the assay filed under Mus musculus [1], 77% in the assay on YAC-1 [5] and 134% in the assay listed under Mus musculus [3]. In addition, the pEC50 in the assay listed under Mus musculus [2] is 3.53; in the assay on YAC-1 [6], 5.30; in the assay filed under Mus musculus [4], 5.15.
Turning to `C=CCn1c(=S)n(C2OC(COC(C)=O)[C@@H](OC(C)=O)[C@H]2OC(C)=O)c2nc(N)nc(O)c21` (stereo partly specified), the Max response stood at 141% in the assay listed under Mus musculus [1] and 96% in the assay listed under Mus musculus [3]. In addition, the figures for the pEC50 in the assay listed under Mus musculus [2] and in the assay filed under Mus musculus [4] were 4.47 and 5.30, respectively.
On the same counts, the results for `Nc1nc(O)c2c(n1)n(C1OC(CO)[C@@H](O)[C@H]1O)c(=O)n2C/C=C/c1ccccc1` (stereo partly specified) are 73%, 5%, 2.35 and 3.99.
As to `CN(C)CCCn1c(=O)n(C2OC(CO)[C@@H](O)[C@H]2O)c2nc(N)nc(O)c21` (stereo partly specified), the Max response is reported as 83% in the assay filed under Mus musculus [1] and 63% in the assay listed under Mus musculus [3]. In addition, the pEC50 is 3.09 in the assay listed under Mus musculus [2] and 3.71 in the assay filed under Mus musculus [4].
Regarding `C=CCn1c(=O)n(Cc2ccccc2)c2nc(N)nc(O)c21`, the Max response in the assay listed under Mus musculus [1] is recorded as 25%. Besides, in the assay listed under Mus musculus [4], the pEC50 was 5.30.
On the same counts, the results for `C=CCn1c(=O)n(CCC(COCc2ccccc2)COCc2ccccc2)c2nc(N)nc(O)c21` are 68% and 5.15.
On the same counts, the results for `Nc1nc(O)c2c(n1)n(C1OC(CO)[C@@H](O)[C@H]1O)c(=O)n2CC(O)CSc1ccccc1` (stereo partly specified) are 12% and 3.85.
Take `Nc1nc(O)c2c(n1)n(C1OC(CO)[C@@H](O)[C@H]1O)c(=O)n2CC(O)CN1CCN(c2ccc(F)cc2)CC1` (stereo partly specified): in the assay filed under Mus musculus [1], the Max response amounted to 16%.
On to `C=CCn1/c(=N\C#N)n([C@H]2OC(CO)[C@@H](O)[C@H]2O)c2nc(N)nc(O)c21` (stereo partly specified), for which, in the assay listed under Mus musculus [1], the Max response was 85%. Moreover, the pEC50 in the assay filed under Mus musculus [4] is 3.81.
For `COc1ccc(Cn2c(=O)n(C3OC(CO)[C@@H](O)[C@H]3O)c3nc(N)nc(O)c32)cc1` (stereo partly specified), the Max response in the assay filed under Mus musculus [1] is listed as 44%; in the assay filed under Mus musculus [3], 14%. Also, the pEC50 in the assay listed under Mus musculus [2] is 2.62; in the assay filed under Mus musculus [4], 3.87.
`Nc1nc(O)c2c(n1)n(C1OC(CO)[C@@H](O)[C@H]1O)c(=O)n2CCCl` (stereo partly specified): the Max response is on record as 101% in the assay filed under Mus musculus [1] and 83% with YAC-1 [5]. In addition, the pEC50 was 4.72 in the assay with YAC-1 [6] and 5.40 in the assay filed under Mus musculus [4].
In the case of `Cn1c(=O)n(C2OC(CI)[C@@H](O)[C@H]2O)c2nc(N)nc(O)c21` (stereo partly specified), the Max response in the assay filed under Mus musculus [1] is listed as 32%; in the assay filed under Mus musculus [3], 4%. Moreover, in the assay filed under Mus musculus [2], the pEC50 is 4.28.
As for `CC1(C)O[C@@H]2[C@H](O1)[C@@H](CO)O[C@H]2n1c(=O)n(C/C=C/c2ccccc2)c2c(O)nc(N)nc21`, the results for the Max response in the assay filed under Mus musculus [1] and in the assay listed under Mus musculus [3] were 16% and 10%, respectively.
In the assay listed under Mus musculus [1], `Nc1nc(O)c2c(n1)n(C1OC(CO)[C@@H](O)[C@H]1O)c(=O)n2Cc1ccccc1` (stereo partly specified) had a Max response of 110%. Moreover, the pEC50 in the assay listed under Mus musculus [4] was 5.22.
Turning to `CCCCn1c(=O)n(C2OC(CO)[C@@H](O)[C@H]2O)c2nc(N)nc(O)c21` (stereo partly specified), the Max response in the assay filed under Mus musculus [1] stood at 86%; in the assay listed under Mus musculus [3], 70%. In addition, the pEC50 in the assay listed under Mus musculus [2] was 4.00; in the assay listed under Mus musculus [4], 4.96.
As for `[N-]=[N+]=NCC(O)Cn1c(=O)n(C2OC(CO)[C@@H](O)[C@H]2O)c2nc(N)nc(O)c21` (stereo partly specified), the Max response in the assay listed under Mus musculus [1] came out at 91%. The pEC50 in the assay filed under Mus musculus [4] was 4.41.
Regarding `CCn1c(=O)n(C2OC(CO)[C@@H](O)[C@H]2O)c2nc(N)nc(O)c21` (stereo partly specified), the Max response in the assay listed under Mus musculus [1] and in the assay filed under Mus musculus [3] was 82% in each case. For the same compound, in the assay listed under Mus musculus [4], the pEC50 is 4.82.
`NCC(O)Cn1c(=O)n(C2OC(CO)[C@@H](O)[C@H]2O)c2nc(N)nc(O)c21` (stereo partly specified) came in with a Max response in the assay listed under Mus musculus [1] of 110%. Besides, the pEC50 in the assay filed under Mus musculus [4] is 4.55.
Regarding `COc1ccc(CCNCC(O)Cn2c(=O)n(C3OC(CO)[C@@H](O)[C@H]3O)c3nc(N)nc(O)c32)cc1OC` (stereo partly specified), the Max response in the assay filed under Mus musculus [1] stood at 3%.
`C=CCn1c(=O)n(C2CN(C(c3ccccc3)c3ccccc3)CC(CO)O2)c2nc(N)nc(O)c21` (stereo unspecified): the Max response in the assay on YAC-1 [5] came to 46%. Besides, the pEC50 with YAC-1 [6] was 4.92.
`Cn1c(=O)n([C@@H]2O[C@H](CO)[C@H]3OC(C)(C)O[C@H]32)c2nc(N)nc(O)c21`: the values for the Max response in the assay listed under Mus musculus [1] and in the assay listed under Mus musculus [3] were 193% and 17%, respectively. Also, the pEC50 in the assay listed under Mus musculus [4] is 3.77.
For the compound `Nc1nc(O)c2nc(S)n([C@@H]3O[C@H](CO)[C@@H](O)[C@H]3O)c2n1`, the Max response in the assay filed under Mus musculus [1] and in the assay listed under Mus musculus [3] was 100% in each case. Besides, the pEC50 was 3.27 in the assay listed under Mus musculus [2] and 4.30 in the assay listed under Mus musculus [4].
As for `C=CCn1c(=S)n(C2OC(CO)[C@@H](O)[C@H]2O)c2nc(N)nc(O)c21` (stereo partly specified), the Max response in the assay listed under Mus musculus [1] was 100%; in the assay filed under Mus musculus [3], 151%. Moreover, the pEC50 is 4.70 in the assay listed under Mus musculus [2] and 6.00 in the assay listed under Mus musculus [4].
As to `Nc1nc(O)c2c(n1)n(C1OC(CO)[C@@H](O)[C@H]1O)c(=O)n2Cc1ccc(Cl)cc1` (stereo partly specified), the Max response in the assay filed under Mus musculus [1] is given as 15%; in the assay on YAC-1 [5] it was 27%. For the same compound, the pEC50 in the assay on YAC-1 [6] was 3.74; in the assay filed under Mus musculus [4], 4.85.
Take `Nc1nc(O)c2c(n1)n(C1OC(CO)[C@@H](O)[C@H]1O)c(=O)n2CC(O)CO` (stereo partly specified): in the assay listed under Mus musculus [1], the Max response stood at 136%. In the assay listed under Mus musculus [4], the pEC50 was 4.35.
As to `CCOC(=O)Cn1c(=O)n(C2OC(CO)[C@@H](O)[C@H]2O)c2nc(N)nc(O)c21` (stereo partly specified), the Max response in the assay filed under Mus musculus [1] is 86%; in the assay listed under Mus musculus [3], 58%. For the same compound, the pEC50 was 3.20 in the assay filed under Mus musculus [2] and 4.32 in the assay listed under Mus musculus [4].
On to `C=CCn1c(=[Se])n(C2OC(CO)[C@@H](O)[C@H]2O)c2nc(N)nc(O)c21` (stereo partly specified), for which the Max response in the assay listed under Mus musculus [1] was found to be 70%; in the assay listed under Mus musculus [3], 107%. In addition, the pEC50 in the assay listed under Mus musculus [2] is 3.93; in the assay listed under Mus musculus [4], 4.82.
On to `CCCCCCn1c(=O)n(C2OC(CO)[C@@H](O)[C@H]2O)c2nc(N)nc(O)c21` (stereo partly specified), for which the pEC50 in the assay listed under Mus musculus [2] was 3.22. Moreover, the Max response in the assay filed under Mus musculus [3] amounted to 11%.
`C=CCn1c(=O)n(CCCCCCCC)c2nc(N)nc(O)c21` returned a Max response in the assay filed under Mus musculus [1] of 130%. For the same compound, in the assay filed under Mus musculus [4], the pEC50 is 4.43.
